Measurements reported in ChEMBL document CHEMBL1141138, “A novel immunostimulator, N-[alpha-O-benzyl-N-(acetylmuramyl)-L-alanyl-D-isoglutaminyl]-N6-trans-(m-nitrocinnamoyl)-L-lysine, and its adjuvancy on the hepatitis B surface antigen” (J Med Chem, 2005).
Values joined by “and” are separate entries in the source; they are usually repeats but may differ in a detail not shown here. Equal entries are not always repeated.

Experiments:
[1] = In vivo toxicity (500 mg/kg) is assessed as mass index in mice thymus cells; format: organism-based; conditions: mouse
[2] = In vivo toxicity (100 mg/kg) is assessed as increase in mass index of mice spleen cells relative to control (56.4+/-11.5); format: organism-based; conditions: mouse
[3] = In vivo toxicity (100 mg/kg) is assessed as increase in mass index of mice thymus cells relative to control (44.1+/-5.13); format: organism-based; conditions: mouse
[4] = In vivo toxicity (500 mg/kg) is assessed as increase in mass index of mice spleen cells relative to control (56.4+/-11.5); format: organism-based; conditions: mouse
[5] = In vivo toxicity (100 mg/kg) is assessed as mass index in mice spleen cells; format: organism-based; conditions: mouse
[6] = In vivo toxicity (100 mg/kg) is assessed as mass index in mice thymus cells; format: organism-based; conditions: mouse
[7] = In vivo toxicity (500 mg/kg) is assessed as mass index in mice spleen cells; format: organism-based; conditions: mouse
P388 = experiment: Increased inhibitory ratio against P388 mice tumor cells compared to control; format: functional, Mus musculus
Summary of the method: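 Thioglycollate-elicited peritoneal macrophages from C57BL/6J mice (harvested 3 days after ip TG) were coincubated with P388 leukemia cells and compound for 72 h. P388 with compound alone served as the toxicity control. Surviving tumor cells were read by MTT at 570 nm, reference 630 nm. The inhibitory ratio was taken versus control.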

[8] = Effect of compound (10e-6 mol/L) on secretion of Interleukin-2 treated with bone marrow-derived dendritic cells in absence of lipopolysaccharide; format: functional, Mus musculus
Summary of the method: (§1)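 BMDCs came from BALB/c bone marrow adherent cells grown with IL-4 and GM-CSF (10 ng/mL each); half the medium was renewed every other day. On day 5 cells were preincubated with compound for 30 min, then held ±LPS (1.0 μg/mL) for 48 h. Supernatant IL-2 and IL-12 (pg/mL) were measured by sandwich ELISA. Detection limits were 15.0 and 7.8 pg/mL.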

[9] = Effect of compound (10e-7 mol/L) on secretion of Interleukin-2 treated with bone marrow-derived dendritic cells in absence of lipopolysaccharide; format: functional, Mus musculus; summary of the method: as §1
[10] = Effect of compound (10e-8 mol/L) on secretion of Interleukin-2 treated with bone marrow-derived dendritic cells in absence of lipopolysaccharide; format: functional, Mus musculus; summary of the method: as §1
[11] = Effect of compound (10e-6 mol/L) on secretion of Interleukin-12 treated with bone marrow-derived dendritic cells in absence of lipopolysaccharide; format: functional, Mus musculus; summary of the method: as §1
[12] = Effect of compound (10e-6 mol/L) on secretion of Interleukin-2 treated with bone marrow-derived dendritic cells in presence of lipopolysaccharide; format: functional, Mus musculus; summary of the method: as §1
[13] = Effect of compound (10e-7 mol/L) on secretion of Interleukin-12 treated with bone marrow-derived dendritic cells in absence of lipopolysaccharide; format: functional, Mus musculus; summary of the method: as §1
[14] = Effect of compound (10e-7 mol/L) on secretion of Interleukin-2 treated with bone marrow-derived dendritic cells in presence of lipopolysaccharide; format: functional, Mus musculus; summary of the method: as §1
[15] = Effect of compound (10e-8 mol/L) on secretion of Interleukin-12 treated with bone marrow-derived dendritic cells in absence of lipopolysaccharide; format: functional, Mus musculus; summary of the method: as §1
[16] = Effect of compound (10e-8 mol/L) on secretion of Interleukin-2 treated with bone marrow-derived dendritic cells in presence of lipopolysaccharide; format: functional, Mus musculus; summary of the method: as §1
[17] = Effect of compound (10e-9 mol/L) on secretion of Interleukin-2 treated with bone marrow-derived dendritic cells in presence of lipopolysaccharide; format: functional, Mus musculus; summary of the method: as §1
[18] = Effect of compound (10e-6 mol/L) on secretion of Interleukin-12 treated with bone marrow-derived dendritic cells in presence of lipopolysaccharide; format: functional, Mus musculus; summary of the method: as §1
[19] = Effect of compound (10e-7 mol/L) on secretion of Interleukin-12 treated with bone marrow-derived dendritic cells in presence of lipopolysaccharide; format: functional, Mus musculus; summary of the method: as §1
[20] = Effect of compound (10e-8 mol/L) on secretion of Interleukin-12 treated with bone marrow-derived dendritic cells in presence of lipopolysaccharide; format: functional, Mus musculus; summary of the method: as §1
[21] = Effect of compound (10e-9 mol/L) on secretion of Interleukin-12 treated with bone marrow-derived dendritic cells in presence of lipopolysaccharide; format: functional, Mus musculus; summary of the method: as §1
P815 [22] = experiment: In vitro stimulatory effect on specific release of allogenic CTL cytotoxicity on P815 cells mediated by BMDC in presence of LPS; format: functional, Mus musculus
Summary of the method: (§2)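 BALB/c (H-2d) BMDCs were pretreated with compound ±LPS for 24 h, then cocultured in quadruplicate with C57BL/6J (H-2b) splenocytes. Effectors harvested on day 6 were set to 5 × 10^5 cells and incubated with 1 × 10^4 P815 (H-2d) targets for 5 h. LDH release was read at OD450. Specific release = (E−S)/(M−S)×100; maximum release used 1% Triton X-100.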

Mus musculus [23] = experiment: Effect (10 mg/kg/day*7 days, i.v.) on cyclophosphamide (CY, i.p.) treated mice (immunosuppressed animal model) assessed by CD4+/CD8+ ratio in peripheral blood mononuclear cells; format: functional
Summary of the method: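 Male C57BL/6J mice given cyclophosphamide 30 (mg/kg)/day ip for 5 consecutive days, then randomized and dosed iv for 7 consecutive days. PBMCs collected on day 8; ratio of CD3+CD4+ to CD3+CD8+ T cells measured by flow cytometry (CD4-FITC, PE anti-CD8 staining). n = 3.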

Mus musculus [24] = experiment: Effect (0.5 mg/kg/day*7 days, i.v.) on cyclophosphamide (CY, i.p.) treated mice (immunosuppressed animal model) assessed by CD4+/CD8+ ratio in peripheral blood mononuclear cells; format: functional
Mus musculus [25] = experiment: Effect (2.0 mg/kg/day*7 days, i.v.) on cyclophosphamide (CY, i.p.) treated mice (immunosuppressed animal model) assessed by CD4+/CD8+ ratio in peripheral blood mononuclear cells; format: functional
P815 [26] = experiment: In vitro stimulatory effect on increased rate of allogenic CTL cytotoxicity on P815 cells mediated by BMDC in presence of LPS; format: functional, Mus musculus; summary of the method: as §2
Mus musculus [27] = species on record: Mus musculus; experiment: Effect of compound (10e-6 mol/L) on rate of proliferation of murine splenocytes in absence of concanavalin A compared to control; format: functional
Summary of the method: (§3)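 Normal murine splenocytes were exposed to compound with or without concanavalin A (2 μg/mL) for 72 h. Proliferation was read by MTT as OD570. Increased rate (%) was taken versus the matching control without or with ConA. Mean ± SD.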

Mus musculus [28] = species on record: Mus musculus; experiment: Effect of compound (10e-7 mol/L) on rate of proliferation of murine splenocytes in absence of concanavalin A compared to control; format: functional; summary of the method: as §3
Mus musculus [29] = species on record: Mus musculus; experiment: Effect of compound (10e-8 mol/L) on rate of proliferation of murine splenocytes in absence of concanavalin A compared to control; format: functional; summary of the method: as §3
Mus musculus [30] = species on record: Mus musculus; experiment: Effect of compound (10e-9 mol/L) on rate of proliferation of murine splenocytes in absence of concanavalin A compared to control; format: functional; summary of the method: as §3
Mus musculus [31] = species on record: Mus musculus; experiment: Effect of compound (10e-6 mol/L) on rate of proliferation of murine splenocytes in presence of concanavalin A compared to control; format: functional; summary of the method: as §3
Mus musculus [32] = species on record: Mus musculus; experiment: Effect of compound (10e-7 mol/L) on rate of proliferation of murine splenocytes in presence of concanavalin A compared to control; format: functional; summary of the method: as §3
Mus musculus [33] = species on record: Mus musculus; experiment: Effect of compound (10e-8 mol/L) on rate of proliferation of murine splenocytes in presence of concanavalin A compared to control; format: functional; summary of the method: as §3
Mus musculus [34] = species on record: Mus musculus; experiment: Effect of compound (10e-9 mol/L) on rate of proliferation of murine splenocytes in presence of concanavalin A compared to control; format: functional; summary of the method: as §3
P815 [35] = experiment: In vitro stimulatory effect on specific release of allogenic CTL cytotoxicity on P815 cells mediated by BMDC in absence of LPS; format: functional, Mus musculus; summary of the method: as §2
P815 [36] = experiment: In vitro stimulatory effect on increased rate of allogenic CTL cytotoxicity on P815 cells mediated by BMDC in absence of LPS; format: functional, Mus musculus; summary of the method: as §2

CC(=O)N[C@H]1[C@@H](OCc2ccccc2)O[C@H](CO)[C@@H](O)[C@@H]1O[C@H](C)C(=O)N[C@@H](C)C(=O)N[C@H](CCC(=O)N[C@@H](CCCCNC(=O)/C=C/c1cccc([N+](=O)[O-])c1)C(N)=O)C(N)=O
Mass index [1]: 43.5 mg/10g body weight
Mass index [2]: 6%
Mass index [3]: -1.4% and -2.8%
Mass index [4]: 53%
Mass index [5]: 59.9 mg/10g body weight
Mass index [6]: 42.8 mg/10g body weight
Mass index [7]: 86.1 mg/10g body weight
IR (P388): 71%
Activity [8]: 103 pg/mL
Activity [9]: 76 pg/mL
Activity [10]: 60 pg/mL
Activity [11]: 918 pg/mL
Activity [12]: 132 pg/mL
Activity [13]: 786 pg/mL
Activity [14]: 117 pg/mL
Activity [15]: 725 pg/mL
Activity [16]: 107 pg/mL
Activity [17]: 94.8 pg/mL
Activity [18]: 988 pg/mL
Activity [19]: 838 pg/mL
Activity [20]: 819 pg/mL
Activity [21]: 800 pg/mL
Release (P815 [22]): 35.7% and 31.3% and 28.5% and 23.8%
Ratio (Mus musculus [23]): 4.47
Ratio (Mus musculus [24]): 3.18
Ratio (Mus musculus [25]): 4.14
Increase (P815 [26]): 82% and 49% and 28%
Increase (Mus musculus [27]): 191%
Increase (Mus musculus [28]): 75%
Increase (Mus musculus [29]): 27.3%
Increase (Mus musculus [30]): 5.41%
Increase (Mus musculus [31]): 82%
Increase (Mus musculus [32]): 38%
Increase (Mus musculus [33]): 15%
Increase (Mus musculus [34]): 7.8%

O=P1(N(CCCl)CCCl)NCCCO1 (stereo not drawn) [CYCLOPHOSPHAMIDE ANHYDROUS]
Ratio (Mus musculus [23]): 2.4

CCCCCCCCCCCCCCCCCC(=O)NCCCC[C@H](NC(=O)CC[C@@H](NC(=O)[C@H](C)NC(=O)[C@@H](C)O[C@H]1[C@H](O)[C@@H](CO)OC(O)[C@@H]1NC(C)=O)C(N)=O)C(=O)O (stereo partly drawn) [ROMURTIDE]
IR (P388): 45%
Release (P815 [35]): 31.7%
Release (P815 [22]): 30.7%
Increase (P815 [36]): 187%
Increase (P815 [26]): 45%
Increase (Mus musculus [27]): 122%
Increase (Mus musculus [31]): 67%
